RAD52 anneal inh: RAD52 (human) annealing inhibition; P43351; recombinant RAD52 DNA annealing, FRET fluorescence; inhibition, % at 18.7 µM; hit rate 0.46% among 360,000; AID 651710;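 active = every replicate showing at least 50% inhibition; inconclusive = mean inhibition at least 50% but not in every replicate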
E-sel inducer: E-selectin induction on HUVECs; HUVEC E-selectin immunofluorescence imaging; normalized: neutral wells 0, TNF-alpha wells 100; hit rate 0.37% among 260,000; activation, % at 7.58 µM;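 active = mean E-selectin-positive cell signal at least 10% of the positive control, reached in at least 60% of replicates, without over 20% cell loss; inconclusive = no rule given, readout overlaps actives, possibly toxicity-flagged; inactive = the rest, including those meeting only one limit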
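System: HUVEC, human umbilical vein endothelial cells; quantity: 3,000 cells/well; buffer or medium: EGM-2 medium, gelatin-coated wells; dosing: single-point compound dose; detection: immunofluorescence imaging; evaluation: % PE-positive cells; benchmarks: TNF-alpha, DMSO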
PglD DTNB: PglD (C. jejuni) enzyme inhibition; purified PglD enzyme, DTNB colorimetric CoA detection; inhibition, % at 12.5 µM; hit rate 0.098% among 360,000; in the data active = inhibition above about 16%, passing the limit was not always enough; inconclusive = no clear call, values can overlap the other calls
Xi reactivation: activators of X-chromosome reactivation in mouse fibroblasts | XiGFP mouse fibroblasts, % GFP-positive cells imaging, 3 d; cells co-treated with 5-aza-dC sensitizer; scaled so ellipticine positive control = 100% | activation, % at 7.58 µM | hit rate 0.055% among 360,000 | AID 743238;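 active = mean normalized replicate activation at least 10% and every replicate at or above 10%; inconclusive = only one of the two criteria met; inactive = mean below 10% and not all replicates reach 10%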;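 also: 0% = median of on-plate neutral control wells and 100% = ellipticine 6 µM median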
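System: SV40-immortalized XiGFP fibroblast cells, line 68-5-11 / Incubation: 3-day compound exposure, then 15 min fixation at room temperature / Compound: single concentration per compound, delivered by pin transfer / Buffer or medium: DMEM plus 5-aza-dC sensitizer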
RAD54 branch: RAD54 (human) branch migration inhibition; RAD54 Holliday junction branch migration, FAM/BHQ fluorescence; inhibition, % at 10.4 µM; hit rate 0.14% among 360,000;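 active = mean normalized replicate activity at least 40 and at least half of replicates scoring 40 or more; inconclusive = only one of the two criteria met; inactive = mean below 40 and under half of replicates reaching 40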;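 also: 0% = median of neutral control wells and 100% = median of positive control wells; inhibitors cause a drop in the FAM fluorescence signal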
Target sequence (Q92698 whole entry, looked up): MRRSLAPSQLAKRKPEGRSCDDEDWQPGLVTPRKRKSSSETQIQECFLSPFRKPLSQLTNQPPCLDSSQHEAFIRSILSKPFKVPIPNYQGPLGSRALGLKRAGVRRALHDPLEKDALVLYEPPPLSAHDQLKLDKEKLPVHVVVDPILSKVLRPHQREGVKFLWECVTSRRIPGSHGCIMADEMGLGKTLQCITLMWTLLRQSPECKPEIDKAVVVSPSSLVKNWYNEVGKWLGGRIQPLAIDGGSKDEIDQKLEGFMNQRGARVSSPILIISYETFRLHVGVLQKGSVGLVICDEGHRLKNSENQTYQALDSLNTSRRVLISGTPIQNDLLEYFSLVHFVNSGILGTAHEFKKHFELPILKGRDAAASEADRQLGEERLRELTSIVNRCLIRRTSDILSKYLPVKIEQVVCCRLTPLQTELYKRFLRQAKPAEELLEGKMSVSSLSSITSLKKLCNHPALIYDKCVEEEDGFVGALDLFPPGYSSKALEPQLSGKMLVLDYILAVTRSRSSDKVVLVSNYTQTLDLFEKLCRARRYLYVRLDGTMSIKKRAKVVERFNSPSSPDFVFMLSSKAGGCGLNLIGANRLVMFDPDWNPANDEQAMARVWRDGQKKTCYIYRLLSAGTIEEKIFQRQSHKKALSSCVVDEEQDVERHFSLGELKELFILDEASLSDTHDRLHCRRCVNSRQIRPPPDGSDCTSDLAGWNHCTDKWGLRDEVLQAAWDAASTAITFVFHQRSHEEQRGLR
rRNA inh HTS: selective bacterial rRNA inhibition in E. coli; E. coli WT GFP vs humanized-ribosome RFP mutants, fluorescence, 24 h; stronger effect = lower value; DMSO median 0, no signal -100; GFP signal change (wild-type ribosome), % (no concentration beside the values); hit rate 1.6% among 350,000;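 active = significant combined selectivity score with lowered wild-type GFP, culture density cut under 30%, mutant RFP and density less affected; inactive = any of these conditions unmet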
AID977621: growth inhibition of wild-type GFP E. coli, dose response, H69 mutant RFP, cherry-pick; shares compounds with rRNA inh HTS; E. coli wild-type GFP strain growth, fluorescence, 24 h; activity change, negative = inhibition at 50 µM; 1,900 tested, under 10 active; AID 977621;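 active = Wild-type ribosome reporter drop at least double the humanized mutant ribosome reporter drop, growth loss under a set limit; inconclusive = no clear call, values can overlap the other calls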;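 also: wild-type GFP and H69 mutant RFP strains grown together 50/50 in each well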
AID977628: growth of wild-type and h24-humanized E. coli strains – h24 mutant RFP vs wild-type GFP, cherry-pick, dose response; shares compounds with rRNA inh HTS; E. coli WT GFP strain growth, fluorescence, 24 h; activity change, negative = inhibition at 50 µM; 1,900 tested, under 10 active; AID 977628;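 active = compound lowering the normal-ribosome reporter at least twice as much as the humanized-ribosome reporter, growth loss under a set limit; inconclusive = no clear call, values can overlap the other calls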;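 also: wild-type GFP and h24 humanized RFP strains co-cultured 1 to 1 per well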
* = called active by the depositor; ? = inconclusive; . = no result shown; ! = a repeat was not active. Rows were chosen to be rich in hits. Some 2% of all compounds tested hit in one or more screens of this group.

SMILES | RAD52 anneal inh | E-sel inducer | PglD DTNB | Xi reactivation | RAD54 branch | rRNA inh HTS | AID977621 | AID977628
COc1ccc(OC)c(S(=O)(=O)Nc2cccc3ccc(O)cc23)c1 | -7 | . | . | 0 | . | -32* | -8.6 | -14
CCN(CC)S(=O)(=O)c1ccc(/C=C/C(=O)O)cc1 | -6 | 5 | 2 | 0 | -4 | 7 | . | .
Cc1cccc(-c2nc(NCCCN3CCOCC3)c3ccccc3n2)c1 | . | . | -4 | . | 31 | . | . | .
Cc1cccc(-c2cc3nc4c(c(N5CCOCC5)n3n2)CCCC4)c1 | -20 | . | -2 | . | 9 | -33* | -17 | ?
Cc1ccsc1C(=O)N1CCCC(C(=O)c2cc(F)ccc2F)C1 (stereo unspecified) | 8 | 0 | 8 | 0 | 9 | -16* | . | ?
COc1ccc(-c2cc(C(=O)O)nc3ccc4ccccc4c23)cc1OC | -11 | 1 | . | 1 | . | -29* | -17 | .
O=C1OCCC1Sc1nc2ccccc2c(=O)n1Cc1ccccc1 (stereo unspecified) | 8 | . | . | 1 | . | -21* | . | -15
COc1ccc(C(CC(=O)c2ccc(O)cc2)S(=O)(=O)c2ccc(C)cc2)cc1 (stereo unspecified) | -5 | . | 3 | . | 0 | -24* | -0.51 | -11
C[C@@H]1CCCCO[C@H](CN(C)C)[C@H](C)CN([C@H](C)CO)C(=O)c2cc(NC(=O)Nc3cccc4ccccc34)ccc2O1 | 39 | 0 | 3 | 0 | 4 | -1 | -24 | .
Fc1ccccc1C1CCN(Cc2nc(COc3ccccc3)no2)C1 (stereo unspecified) | -23 | 0 | -3 | 0 | -4 | -16* | -8.3 | -2
COC(=O)c1cc2c(c3c4cc(F)ccc4n(S(=O)(=O)c4ccccc4)c13)C(=O)N(Cc1ccco1)C2 | -42 | 0 | . | 0 | . | -18* | -2.1 | ?
Cc1ccc(-c2cc(C(=O)N/N=C/c3ccc([N+](=O)[O-])o3)c3ccccc3n2)o1 | -8 | -1 | 1 | 0 | 1 | 0 | . | .
CN1C(=O)c2cc(NC(=O)C3CCCCC3)ccc2OC[C@H]2O[C@@H](CC(=O)NCc3ccccc3F)CC[C@H]21 | -2 | 0 | -3 | 0 | -4 | -7 | . | .
O=C(CC1CC1)N1CC2(C1)[C@@H](c1ccccc1)[C@H](CO)N2C(=O)c1cccnc1 | -1 | 0 | . | 0 | . | 3 | . | .
COCc1[nH]nc2c1C(c1ccc3c(c1)OCO3)N(c1ccc(OC)cc1)C2=O (stereo unspecified) | -3 | 0 | . | 1 | . | -30* | 4.7 | 0.031
COc1ccccc1OCC(=O)Nc1ccc(S(=O)(=O)Nc2cc(C)on2)cc1 | -20 | . | -3 | 0 | 7 | 3 | . | .
COc1ccc(C(=O)C[n+]2ccc3c(c2)nc(-c2cc(OC)c(OC)cc2OC)n3C)cc1 | -4 | . | -2 | . | 7 | -28* | ? | -10
CC(OC(=O)CCc1nc2ccccc2c(=O)[nH]1)C(=O)c1ccc(Br)cc1 (stereo unspecified) | -30 | . | -9 | 0 | 2 | -24* | . | ?
CC(C)CC#Cc1ccc2c(c1)O[C@@H](CN(C)C(=O)c1ccccc1)[C@H](C)CN([C@@H](C)CO)S2(=O)=O | -7 | 0 | 3 | -1 | -7 | -6 | . | .
COc1ccc(S(=O)(=O)Nc2ccc3c(c2)CC(=O)N([C@@H](C)CO)C[C@H](C)[C@H](CN(C)CC2CCCCC2)O3)cc1 | 7 | 0 | -3 | 0 | 5 | 1 | . | .
C[C@H](CO)N1C[C@H](C)[C@@H](CN(C)CC2CCCCC2)OCCCC[C@H](C)Oc2ccc(NC(=O)Nc3ccc4c(c3)OCO4)cc2C1=O | 10 | 0 | 5 | 0 | 2 | -5 | . | .

Screens (PubChem)
